In the RNAGym collection of RNA variant scans (doi:10.1101/gad.245936.114):
This sample holds only a part of the variants without activity.

B1: tRNA (parent)
chain: CUCUCGGUAGCCAAGUUGGUUUAAGGCGCAAGACUUUAAUUUAUCACUACGAAAUCUUGAGAUCGGGCGUUCGACUCGCCCCCGGGAGAUUUUUUCCUCGAGCAA

Variants of: B1
Experiment: nonsense suppression (GFP-seq) (ratio to wild type); higher = more function; SUP4oc tRNA, yeast GFP reporter sort-seq
Summary of the method: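 Nonsense suppression (GFPSEQ) is the median GFP/RFP ratio of each sorting bin, weighted by the variant's estimated share of cells in that bin and expressed relative to the unmutated parent tRNA. Yeast strains carried genome-integrated variants of an ochre-suppressor tRNA from a library with ~3% random mutations, plus a galactose-driven GFP ochre reporter and RFP, and were grown in raffinose/galactose medium containing 80 mg/L adenine. Cells were sorted into GFP/RFP bins, each bin was Illumina-sequenced (phred ≥30), and variants were kept only with ≥100 reads and ≥30 cells.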

Row | Variant | nonsense suppression
1 | A9C G61C | 0.791
2 | A9G U16A | 0.845
3 | A9G U16G | 0.551
4 | G7U G65A U76A | ≤ 0.026
5 | G10U A30C U57C U63C | ≤ 0.026
6 | G10A C72A C80A | ≤ 0.026
7 | C11A A60C | ≤ 0.026
8 | C11A A33G C77A C81G | ≤ 0.026
9 | A9C A31G | 0.857
10 | U8G G15C | ≤ 0.026
11 | U8G U17G G69U C80G | ≤ 0.026
12 | U8A A54U U76C A87C | ≤ 0.026
13 | A9U G28U A62G U71G | ≤ 0.026
14 | G10C G15C U20G | ≤ 0.026
15 | G7U G32A A60C A74G | ≤ 0.026
16 | A9U A60U | 0.0653
17 | A9G U22A U35G | ≤ 0.026
18 | A9G C12A | ≤ 0.026
19 | A9C U21A A31G U71C | ≤ 0.026
20 | A9C A13G U55A G73U | ≤ 0.026
21 | A9G C72G U76G G88U | ≤ 0.026

Row | Variant | nonsense suppression
22 | A9U A24G | 0.0422
23 | U8C A9U A54U | ≤ 0.026
24 | G10A A14C C82A | ≤ 0.026
25 | G7U G28U U71G C72A G86U | ≤ 0.026
26 | A9G U16A U55C | 0.188
27 | U8A U16G | 0.0647
28 | A9C A13U A60U | 1.16
29 | A9U C72G | 0.0446
30 | A9G A13G | 0.205
31 | A9G A13C | 0.183
32 | A9U G86A | 0.0496
33 | U8G G25U A54U U70G G73C | ≤ 0.026
34 | A9G A30G G61A | 0.291
35 | U8A A30G A33G | ≤ 0.026
36 | C11A A30C U57A | ≤ 0.026
37 | G10A G32C G88C | ≤ 0.026
38 | U8C U35G U71A | ≤ 0.026
39 | U8G A9U C11A G26U | ≤ 0.026
40 | U8A G67C U71G | ≤ 0.026
41 | U8C A9U C34G C68U | ≤ 0.026
42 | U8C A24U U71C | ≤ 0.026

Row | Variant | nonsense suppression
43 | G10U C12G A31U G32U C68G | ≤ 0.026
44 | A9U A30G | 0.0995
45 | A9C G18A A31C A54C A62U G69C G88C | ≤ 0.026
46 | G10U G84A G86U | ≤ 0.026
47 | G7U U8C | ≤ 0.026
48 | A9G A54U | 0.196
49 | A9G A54C | 0.207
50 | A9U G28C G85A | 0.0603
51 | U8G G88A | 0.228
52 | A9U U63C | 0.0507
53 | U8C A54C | 0.0833
54 | G7U G32A A33C C83A A89G | ≤ 0.026
55 | A9G C82U | 0.531
56 | A9C C68U | 0.765
57 | G10U A14U | 0.19
58 | A9U U17C | 0.128
59 | A9U G15A | 0.0449
60 | G10C U71A A74U A87C | ≤ 0.026
61 | G10U C29A | ≤ 0.026
62 | U8C A31G | 0.0327
63 | A9G C75U | 1.17

Row | Variant | nonsense suppression
64 | A9G C75A | 0.762
65 | G10C G25C G61C U71A | ≤ 0.026
66 | U8C C80G | ≤ 0.026
67 | A9G A30U | 0.163
68 | A9G A30G | 0.466
69 | A9G U17A | 0.92
70 | A9G U17C | 0.113
71 | A9U A54C | 0.0503
72 | A9U A54G | 0.0306
73 | A9U A54U | 0.222
74 | A9U C81A | ≤ 0.026
75 | A9U C81U | 0.0272
76 | A9U G18C | ≤ 0.026
77 | U8A A24C C79G | ≤ 0.026
78 | U8G G73C | ≤ 0.026
79 | G10A A60C G66C G78A | ≤ 0.026
80 | A9U G84U | 0.0747
81 | A9U G84A | 0.138
82 | G10A A31C | ≤ 0.026
83 | G10C G15C G32U U63A | ≤ 0.026
